# Rtt109 Vps75 = blocks Candida albicans Rtt109/Vps75 acetyltransferase activity. hit rate 0.16% among 330,000. Q5AAJ8. AID 540336. inhibition, % at 34.9 µM. purified Rtt109/Vps75, ThioGlo CoA-SH fluorescence, 4 h;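 active = inhibition of at least 50% in every replicate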
# ERAP1 inh = ERAP1 (human) enzyme inhibition; Q9NZ08; recombinant ERAP1, Leu-AMC fluorescence, 60 min; inhibition, % at 10.7 µM; hit rate 0.15% among 340,000; AID 652197;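 active = mean replicate inhibition of at least 30%, or all replicates individually reaching that 30% level; inactive = mean below 30% and not every replicate reaching it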;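 also: 0% = neutral control wells and 100% = L-leucinethiol positive control wells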
# Target sequence (Q9NZ08 whole entry, looked up): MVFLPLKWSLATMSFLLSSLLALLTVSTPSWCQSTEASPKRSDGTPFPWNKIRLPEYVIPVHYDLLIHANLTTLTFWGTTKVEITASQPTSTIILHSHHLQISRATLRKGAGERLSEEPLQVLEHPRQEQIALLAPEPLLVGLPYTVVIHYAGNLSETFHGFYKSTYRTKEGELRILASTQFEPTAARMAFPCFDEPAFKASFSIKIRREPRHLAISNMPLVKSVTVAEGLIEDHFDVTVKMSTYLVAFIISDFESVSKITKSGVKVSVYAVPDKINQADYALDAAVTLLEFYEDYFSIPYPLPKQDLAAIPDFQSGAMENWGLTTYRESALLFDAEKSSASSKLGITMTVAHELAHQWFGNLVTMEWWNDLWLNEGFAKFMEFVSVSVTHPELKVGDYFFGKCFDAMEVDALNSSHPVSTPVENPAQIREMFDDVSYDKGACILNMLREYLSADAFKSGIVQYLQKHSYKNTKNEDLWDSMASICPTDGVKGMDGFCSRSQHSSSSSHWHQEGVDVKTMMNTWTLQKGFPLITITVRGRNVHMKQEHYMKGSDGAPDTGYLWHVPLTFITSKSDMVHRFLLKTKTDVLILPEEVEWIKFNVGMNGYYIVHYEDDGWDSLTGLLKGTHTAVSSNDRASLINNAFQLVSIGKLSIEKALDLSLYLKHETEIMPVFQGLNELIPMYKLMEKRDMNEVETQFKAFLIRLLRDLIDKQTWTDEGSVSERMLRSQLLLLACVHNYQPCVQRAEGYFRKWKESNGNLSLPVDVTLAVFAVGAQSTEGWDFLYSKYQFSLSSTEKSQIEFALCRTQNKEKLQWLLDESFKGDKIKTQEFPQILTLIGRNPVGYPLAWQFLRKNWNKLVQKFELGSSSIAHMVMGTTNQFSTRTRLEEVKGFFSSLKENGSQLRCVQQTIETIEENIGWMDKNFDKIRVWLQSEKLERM
# PGC1a acetyl inh = lowers PGC1a acetylation signal in U2OS cells; AlphaScreen anti-acetyl-lysine; with virally co-expressed GCN5 acetyltransferase; inhibition, % at 15.6 µM; hit rate 0.17% among 350,000;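 active = every replicate shows inhibition of at least 40%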;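 also: 0% = neutral control wells and 100% = positive control wells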
# S100A4 inh HTS = S100A4-myosin IIA interaction inhibition; P26447; S100A4/TAMRA-MyoIIA peptide fluorescence polarization; inhibition, % at 10.7 µM; hit rate 0.14% among 360,000; AID 652163;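 active = mean inhibition of at least 70% across replicates, with every replicate also reaching that level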
#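 assay system = human S100A4 monomer with TAMRA-labelled myosin IIA peptide | also added = labelled myosin peptide probe, 5 nM | incubation = 5 min between mix addition and reading | control set = DMSO and TFP controls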
# C2C12 statin = protects C2C12 myotubes from simvastatin toxicity. ATP luminescence, 48 h; scaled: DMSO 0, geranylgeraniol control 100. rescue of ATP level, % at 7.49 µM. hit rate 0.78% among 330,000. AID 602340;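 active = mean ATP rescue above about 67%, or every replicate alone reaching that limit, limit read from the data, passing the limit was not always enough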;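 also: myotubes were challenged with 10 µM simvastatin during compound exposure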
# Starred values were filed as active, the others as inactive; ? = inconclusive; / = no result given; ! = not confirmed by another sample. Hits are enriched below; roughly 0.98% of the tested compounds scored in any of these assays.
SMILES,Rtt109 Vps75,ERAP1 inh,PGC1a acetyl inh,S100A4 inh HTS,C2C12 statin
CO[C@H](CN(C)Cc1ccc2c(c1)OCO2)[C@@H](C)CN(C(=O)c1ccccc1)[C@@H](C)CO,/,-6.3,1.4,9.1,5.8
COc1ccc(OCC(=O)Nc2ccc3c(c2)nc(CN2CCCC2)n3C)cc1,10.2,/,-4.7,/,4.4
CNC(=O)C[C@H]1CC[C@H]2[C@@H](COc3ccc(NC(=O)Nc4cccc(C)c4)cc3C(=O)N2C)O1,/,2.3,-0.6,6.2,12.0
COc1ccc(Nc2nc(C)nc3c2oc2ccccc23)c(OC)c1,-3.5,11.2,8.9,-5.5,-18.4
CNC[C@H]1Oc2ccc(NC(=O)Nc3ccc(F)cc3)cc2CC(=O)N([C@@H](C)CO)C[C@@H]1C,/,1.8,-8.2,-30.9,14.6
CNC(=O)/C(C#N)=C\c1ccc(CNS(=O)(=O)c2ccccc2)o1,-7.9,/,6.2,/,/
Cc1ccccc1S(=O)(=O)N[C@H]1CC[C@H](CCn2cc(Cc3ccccc3)nn2)O[C@@H]1CO,/,2.6,60.9*,4.0,2.4
Cc1cccn2c(=O)c3cc(C#N)c(=N)n(CCN4CCOCC4)c3nc12,4.3,/,2.8,/,104.1*
O=C1c2ccc(-c3ccc4c(c3)C(=O)N(CCCO)C4=O)cc2C(=O)N1CCCO,-0.9,-0.4,69.8*,1.4,-1.8
COC(=O)C(Cc1ccc(OC(=O)c2ccc(Cl)cc2)cc1)N1Cc2ccccc2C1=O (stereo not drawn),6.8,/,6.5,/,83.6*
CCS(=O)(=O)c1nc(S(=O)(=O)c2ccc(C)cc2)c(NCCCN2CCCC2=O)s1,2.2,-2.1,/,84.0*,-0.4
C[C@@H]1CN([C@@H](C)CO)C(=O)c2cc(NC(=O)Nc3ccc(C(F)(F)F)cc3)ccc2O[C@@H]1CN(C)S(=O)(=O)c1cccs1,/,/,1.3,/,/
COc1ccc(NC(=O)N(C)C[C@@H]2Oc3ccc(NC(=O)Cn4cnnn4)cc3C(=O)N([C@H](C)CO)C[C@H]2C)cc1,/,-1.3,-6.1,2.6,?
C[C@@H]1CCCCO[C@@H](CN(C)Cc2ccc(C(F)(F)F)cc2)[C@@H](C)CN([C@@H](C)CO)C(=O)c2cc(NS(C)(=O)=O)ccc2O1,/,/,-1.5,/,/
COc1ccccc1N(C(C)=O)C1=C(Cl)C(=O)c2ccccc2C1=O,/,60.5*,5.2,-2.1,8.0
C[C@H](CO)N1C[C@H](C)[C@@H](CN(C)Cc2ccc(C(F)(F)F)cc2)Oc2ccc(NC(=O)CCCCCC(=O)Nc3ccccc3N)cc2CC1=O,/,0.0,3.5,-9.0,106.5*
Cc1ccc(NC(=O)COC(=O)c2ccc3c(c2)OCCO3)cc1S(=O)(=O)N1CCOCC1,-2.1,-1.0,-1.8,-5.6,/
Cc1cc(S(=O)(=O)Nc2ccccc2C(=O)O)ccc1Cl,1.9,-2.6,-3.8,1.2,73.4*
C[C@H](CO)N1C[C@H](C)[C@@H](CN(C)C(=O)c2ccncc2)Oc2ncc(C#CC3CCCCC3)cc2C1=O,/,0.1,3.2,2.6,-52.0
CC1(C)CC(NC(=O)CCC2CCCC2)CC(C)(C)N1,-0.1,/,3.3,/,105.9*
O=C(Cn1ncc(Cl)c(Cl)c1=O)c1ccc(Cl)cc1,-1.7,/,85.3*,/,/
O=C(NCC(=O)N1CCCCC1)c1ccc2ccccc2c1,51.7*,-0.3,-26.4,9.8,/
CC(C)C#Cc1cnc2c(c1)C(=O)N([C@@H](C)CO)C[C@@H](C)[C@@H](CN(C)C(=O)c1ccccc1F)O2,/,2.7,31.8,15.3,6.3
COc1cccc(C(C(=O)NC2CCCC2)N(CCC(C)C)C(=O)CCC(=O)Nc2cc(C)on2)c1 (stereo not drawn),50.2*,-1.5,/,1.5,-3.4
COc1cc(OC)c(NC(=O)CCNS(=O)(=O)c2cc(Br)cnc2N)cc1Cl,-3.1,/,-9.5,/,94.3*
SMILES,Rtt109 Vps75,ERAP1 inh,PGC1a acetyl inh,S100A4 inh HTS,C2C12 statin
O=S(=O)(c1ccccc1)N1CC[C@@H]2[C@H](CO)Nc3ccc(Br)cc3[C@@H]21,/,-0.9,-3.2,7.8,10.6
COCCCNC(=O)c1c(NC(=O)C2COc3ccccc3O2)sc2c1CCCC2 (stereo not drawn),-3.4,/,22.3,/,95.7*
Cc1ccc2nc(SCC(=O)N(CC(C)C)c3c(N)n(CC(C)C)c(=O)[nH]c3=O)[nH]c2c1,16.2,/,14.2,/,101.3*
CS(=O)(=O)c1nc(S(=O)(=O)c2ccc(Cl)cc2)c(N2CCC(O)CC2)s1,-2.8,-2.5,-28.1,-1.7,84.5*
Cc1cccn2cc(CCNS(=O)(=O)c3cccs3)nc12,55.2*,1.5,6.0,0.1,-9.4
Cc1ccnc(SCC(=O)Nc2cc(C)on2)n1,0.6,-3.9,-0.5,-0.1,/
O=C(Nc1ccc(F)cc1)N1CCCCN2[C@H](CO)[C@H](c3ccc(C#Cc4ccccn4)cc3)[C@H]2C1,/,3.3,4.7,86.5*,/
Cc1cc(N2CCN(C)CC2)ccc1NC(=O)c1c2c(nc3ccccc13)CCN(Cc1ccccc1)C2,2.4,/,69.4*,/,/
Cc1nn(C)c(Sc2ccccc2N)c1[N+](=O)[O-],152.8*,0.2,/,-0.1,22.7
COc1cnc(-c2ccccn2)nc1Sc1ccc(Cl)cc1,5.2,/,/,/,-2.6
O=c1cc(N2CCOCC2)[nH]c(=O)n1C1CCCCC1,1.8,/,-3.6,/,121.8*
Cc1cc(C)nc(/N=C2\NC(=O)CC(C(=O)O)N2c2ccc(Cl)cc2)n1 (stereo not drawn),-6.7,2.2,1.3,-0.6,70.4*
O=[N+]([O-])c1cccnc1NCCNc1ncc(C(F)(F)F)cc1Cl,-16.8,/,-1.4,/,136.4*
C[C@@H]1CCCCO[C@H](CN(C)C(=O)NC2CCCCC2)[C@@H](C)CN([C@H](C)CO)C(=O)c2cc(NC(=O)Nc3cccc4ccccc34)ccc2O1,/,5.8,-9.6,-5.2,-13.5
C[C@@H]1CN([C@H](C)CO)C(=O)c2cccc(NC(=O)Nc3ccccc3)c2O[C@@H]1CN(C)S(=O)(=O)c1ccc(Cl)cc1,/,-0.4,-0.6,5.5,43.8
C[C@H]1CCCCO[C@@H](CN(C)C(=O)c2ccccc2)[C@@H](C)CN([C@@H](C)CO)C(=O)c2cc(NS(=O)(=O)c3ccc(Cl)cc3)ccc2O1,/,0.5,6.2,-5.9,/
Cc1ccc(-c2ccc([C@H]3[C@@H](CO)N4C(=O)CN(C(=O)c5ccncc5)C[C@H]34)cc2)cc1,/,0.4,-7.7,-11.9,/
COC(=O)[C@H](Cc1ccccc1)N1C(=O)O[C@@H](Cc2ccccc2)[C@H]1/C=C/C1CC1,/,-1.0,-28.9,23.1,/
Cc1ccc(N2CC(C(=O)Nc3ccc(N(C)C)cc3)CC2=O)cc1C (stereo not drawn),-1.6,/,-2.1,/,147.7*
Cc1nn(C)c(N)c1[N+](=O)[O-],-2.8,-1.7,/,11.8,/
C[C@H](CO)N1C[C@H](C)[C@@H](CN(C)S(=O)(=O)c2ccc(Cl)cc2)Oc2c(NC(=O)Nc3ccc(F)cc3)cccc2C1=O,/,-0.2,-9.7,-3.4,-0.5

# Compound activity (PubChem)
